Experiment [1] in a line: nonspecific flux increase, KCNQ1-free cells – parental CHO cells, counter-screen for KCNQ1 potentiator project (AID 493006;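 active means duplicate-averaged activation above buffer control mean plus 5 SD of those controls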). The conditions noted are these: parental CHO-K1 cells, FluxOR thallium flux, at 10 µM; stronger effect = higher value. In outline: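 Test system: parental CHO-K1 cells, FluxOR dye-loaded / Probe or stimulus: potassium plus thallium depolarizing stimulus, 5x stock 12.5 mM K2SO4, Tl2SO4 / Timing: overnight 37 °C plating, 90 min dye, 20 min dark compound / Measured by: kinetic thallium-flux fluorescence / Read-out: max-minus-min fluorescence over baseline, percent of buffer-to-R-L3 span / Benchmarks: buffer and R-L3 controls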
In general terms: Counterscreens check selectivity or assay interference.

Experiment [2] concerns the target Potassium voltage-gated channel subfamily KQT member 1 (Homo sapiens) (UniProt P51787). Briefly: enhancement of KCNQ1 channel thallium flux – FluxOR thallium flux, CHO cells, duplicates, confirmation (AID 493007;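 active means potentiation averaged over duplicate wells exceeding buffer-only control mean by more than 3 SD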;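 on outcome: cells depolarized by a potassium plus thallium sulfate stimulus after compound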;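 on potentiation: 0% = buffer-only wells and 100% = R-L3 activator control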). The conditions noted are these: KCNQ1 cell line, FluxOR thallium flux fluorescence, at 10 µM; stronger effect = higher value, % of reference activator effect, buffer zero. In outline:
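Assay system: CHO cells carrying KCNQ1 | Controls: Buffer and R-L3 controls | Schedule: FluxOR dye loading 90 min, compound exposure 20 min, room temperature | Read-out: Baseline-normalized fluorescence change, percent of buffer-to-R-L3 range | Replicates: Each compound tested in duplicate | Technique: Kinetic thallium influx fluorescence with FluxOR dye, 10 s baseline, 110 s post-stimulus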

In experiment [3] the target is Potassium voltage-gated channel subfamily KQT member 2 (Rattus norvegicus) (UniProt O88943). Briefly: KCNQ2 thallium flux enhancement – KCNQ2-CHO-K1 cells, selectivity assay for KCNQ1 potentiator project (AID 493009).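 Further: assay conditions were tuned for KCNQ1 rather than KCNQ2 modulators; signal is max minus min fluorescence divided by baseline after thallium stimulus.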 The conditions noted are these: FluxOR thallium flux fluorescence, at 10 µM; stronger effect = higher value, scaled: buffer 0, activator control 100.
Potassium voltage-gated channel subfamily KQT member 2 (Rattus norvegicus), sequence (O88943 whole entry, looked up): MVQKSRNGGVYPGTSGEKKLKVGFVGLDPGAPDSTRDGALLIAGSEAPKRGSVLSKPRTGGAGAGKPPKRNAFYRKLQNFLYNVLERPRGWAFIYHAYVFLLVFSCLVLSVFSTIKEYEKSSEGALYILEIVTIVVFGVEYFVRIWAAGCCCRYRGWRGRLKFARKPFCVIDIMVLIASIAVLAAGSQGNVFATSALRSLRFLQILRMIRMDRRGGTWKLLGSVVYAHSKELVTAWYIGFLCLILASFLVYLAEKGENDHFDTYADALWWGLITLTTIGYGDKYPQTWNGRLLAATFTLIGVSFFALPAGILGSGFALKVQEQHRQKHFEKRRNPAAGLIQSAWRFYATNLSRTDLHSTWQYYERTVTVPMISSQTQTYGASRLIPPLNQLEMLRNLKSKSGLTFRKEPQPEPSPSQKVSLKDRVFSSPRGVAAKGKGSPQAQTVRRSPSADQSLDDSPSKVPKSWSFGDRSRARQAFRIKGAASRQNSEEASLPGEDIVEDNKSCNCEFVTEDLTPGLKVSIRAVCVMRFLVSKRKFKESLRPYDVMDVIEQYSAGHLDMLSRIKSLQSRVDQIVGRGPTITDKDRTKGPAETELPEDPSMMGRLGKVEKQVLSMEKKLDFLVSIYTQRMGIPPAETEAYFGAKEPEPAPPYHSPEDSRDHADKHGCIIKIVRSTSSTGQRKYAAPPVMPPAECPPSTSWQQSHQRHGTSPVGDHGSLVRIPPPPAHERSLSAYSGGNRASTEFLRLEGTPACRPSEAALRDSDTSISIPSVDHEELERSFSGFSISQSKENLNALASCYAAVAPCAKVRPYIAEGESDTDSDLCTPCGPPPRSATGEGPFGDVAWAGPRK
Experiment [4] concerns the target Potassium voltage-gated channel subfamily KQT member 1 (Homo sapiens) (UniProt P51787). Briefly: KCNQ1 activators by electrophysiology – IonWorks patch clamp, KCNQ1-CHO cells, orthogonal assay for KCNQ1 potentiator project, confirmation (AID 493184;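 active means current rise at least 3 SD above the untreated control mean in each of two repeat wells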). The conditions noted are these: automated patch clamp current, at 10 µM; stronger effect = higher value. In outline:
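Material: KCNQ1-expressing CHO cells; doses: 10 µM final, single point; probe or stimulus: voltage step from -90 mV holding to +40 mV, 2,000 ms; signal: automated voltage clamp, amphotericin B perforated patch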

The text below walks through data of PubChem BioAssay.

Molecules are shown by their SMILES. The source made the active and inactive calls.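 How the source made its calls, unless noted: active means mean duplicate potentiation above the buffer control mean plus 5 SD of buffer wells; inactive means the rest.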

Potassium voltage-gated channel subfamily KQT member 1 (Homo sapiens), sequence (P51787 whole entry, looked up): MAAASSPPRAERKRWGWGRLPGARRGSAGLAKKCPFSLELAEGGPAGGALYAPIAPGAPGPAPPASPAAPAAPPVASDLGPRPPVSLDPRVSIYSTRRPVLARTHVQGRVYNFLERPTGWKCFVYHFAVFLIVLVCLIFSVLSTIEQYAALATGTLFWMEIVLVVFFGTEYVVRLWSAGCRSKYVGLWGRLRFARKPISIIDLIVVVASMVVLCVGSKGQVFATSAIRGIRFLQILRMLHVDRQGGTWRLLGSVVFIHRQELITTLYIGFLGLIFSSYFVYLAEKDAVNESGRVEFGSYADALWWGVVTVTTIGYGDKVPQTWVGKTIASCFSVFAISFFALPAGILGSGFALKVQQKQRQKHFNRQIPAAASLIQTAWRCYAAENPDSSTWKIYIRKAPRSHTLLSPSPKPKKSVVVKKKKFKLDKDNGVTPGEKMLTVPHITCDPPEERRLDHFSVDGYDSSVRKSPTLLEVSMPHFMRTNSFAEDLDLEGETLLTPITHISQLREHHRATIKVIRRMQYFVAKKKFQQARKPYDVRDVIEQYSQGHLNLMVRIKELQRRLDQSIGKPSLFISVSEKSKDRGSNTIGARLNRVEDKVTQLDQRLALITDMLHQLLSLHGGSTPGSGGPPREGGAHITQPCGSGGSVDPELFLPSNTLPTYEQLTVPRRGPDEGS

Consider `CCCCC(Nc1ncnc2ccccc12)C(=O)O` (stereo not given), for which the result in experiment [1], in experiment [2], in experiment [3] and in experiment [4] was inactive.
With `O=C(NCC1CCCO1)c1ccc2c(c1)S(=O)(=O)c1ccccc1C2=O` (stereo not given), the outcome in experiment [1], in experiment [2], in experiment [3] and in experiment [4] was inactive.
As for `O=C(c1ccc(S(=O)(=O)N2CCCC2)cc1)N1CCN(c2cccc(Cl)c2)CC1`, the result in experiment [1], in experiment [2], in experiment [3] and in experiment [4] was inactive.
On to `Oc1c(Br)cc(Cl)cc1C=Nc1ccccc1Br`, for which the activation in experiment [1] was 296% (active). For the same compound, the potentiation was 161% (active) in experiment [2] and 310% (active) in experiment [3]. Moreover, in experiment [4], the outcome was inactive.
In the case of `COC(=O)CSc1nc(N)c2c3c(sc2n1)C(c1ccccc1)SC(c1ccccc1)C3` (stereo not given), the outcome in experiment [1], in experiment [2], in experiment [3] and in experiment [4] was inactive.
As for `CCOc1ccccc1NC(=S)NC(=O)c1ccco1`, the activation in experiment [1] is 172% (active). Also, the potentiation in experiment [2] was 35% (active); in experiment [3], 184% (active). In addition, the outcome in experiment [4] was inactive.
On to `CCOC(=O)c1sc(N2N=C(C)C(N=Nc3cccc(C)c3)C2=O)nc1C` (stereo not given), for which the result in experiment [1] and in experiment [4] was inactive. The potentiation is 31% (active) in experiment [2] and 148% (active) in experiment [3].
Consider `CC(=O)Nc1ccc(NC(=O)c2cccc(C(=O)OC(C)C)n2)cc1`, for which the result in experiment [1], in experiment [2], in experiment [3] and in experiment [4] was inactive.
`Cc1cc(/C=N/NC(=O)c2nn(C)cc2Cl)c(C)n1-c1cccc(Br)c1`: the result in experiment [1], in experiment [2], in experiment [3] and in experiment [4] was inactive.
In the case of `CCOc1ccccc1NC(=O)C(=O)CC(=O)c1cccc(OC)c1`, the activation in experiment [1] was 216% (active). Besides, the values for the potentiation in experiment [2] and in experiment [3] were 87% (active) and 280% (active), respectively. Also, the result in experiment [4] was inactive.
Take `O=C(/C=C/c1ccco1)NC(=S)Nc1ccccc1O`: the outcome in experiment [1], in experiment [2], in experiment [3] and in experiment [4] was inactive.
With `CCc1ccc(/C=C/C(=O)c2cc(Br)ccc(=O)c2O)cc1`, in experiment [1], the activation is 203% (active). For the same compound, the potentiation is 140% (active) in experiment [2] and 296% (active) in experiment [3]. Further, the result in experiment [4] was inactive.
Take `CN1c2ccccc2C(O)=C(C(=S)Nc2ccc(Cl)cc2)S1(=O)=O`: the activation in experiment [1] was 139% (active). In addition, the result in experiment [2] and in experiment [4] was inactive. Also, in experiment [3], the potentiation was 146% (active).
Take `CC(C)c1ccc(C(=O)NC2=NCCS2)cc1`: the result in experiment [1], in experiment [2], in experiment [3] and in experiment [4] was inactive.
On to `CCOc1ccc(NC(=O)CN(C)C(=O)c2c(-c3c(F)cccc3Cl)noc2C)cc1OCC`, for which the outcome in experiment [1], in experiment [2], in experiment [3] and in experiment [4] was inactive.
Turning to `O=C(NCCCn1ccnc1)c1cc(C2CC2)on1`, the outcome in experiment [1], in experiment [2], in experiment [3] and in experiment [4] was inactive.
As for `O=C(CN1C(=O)CNC1=O)Nc1cccc(C(F)(F)F)c1`, the result in experiment [1], in experiment [2], in experiment [3] and in experiment [4] was inactive.
`CCOC(=O)C(=NCC1CCCO1)NNc1ccccc1Cl` (stereo not given): the outcome in experiment [1], in experiment [2], in experiment [3] and in experiment [4] was inactive.
For `O=C(NC(=S)N1CCN(c2ccccc2)CC1)c1c(F)cccc1F`, the outcome in experiment [1], in experiment [2], in experiment [3] and in experiment [4] was inactive.
Regarding `Cc1noc(C)c1COc1ccc(CC(=O)NCc2ccccc2)cc1`, the outcome in experiment [1], in experiment [2], in experiment [3] and in experiment [4] was inactive.
On to `CCC(C)(C)NC(=O)C(c1ccncc1)N(Cc1cccs1)C(=O)Cn1nnc2ccccc21` (stereo not given), for which the outcome in experiment [1], in experiment [2], in experiment [3] and in experiment [4] was inactive.
On to `CCOc1ccc2nc(/N=C/c3c(C)[nH]n(-c4ccc(C)cc4)c3=O)sc2c1`, for which, in experiment [1], the activation is 356% (active). For the same compound, the potentiation in experiment [2] is 120% (active); in experiment [3], 332% (active). In addition, the result in experiment [4] was inactive.
As for `CCCn1c(N)c(C(=O)CSc2nc(C)nc3sc(C)c(C)c23)c(=O)[nH]c1=O`, the activation in experiment [1] is 166% (active). In addition, the potentiation is 23% (active) in experiment [2] and 194% (active) in experiment [3]. In addition, the result in experiment [4] was inactive.
Taken in the same sequence, the figures for `CCn1c(SC(C)C(=O)O)nc2sc3c(c2c1=O)CCC3` (stereo not given) were 203% (active), 42.5% (active), 230% (active) and “inactive”.
With `Cc1ccc(-c2nc3ncccc3o2)cc1NC(=O)c1cccnc1`, the result in experiment [1], in experiment [2], in experiment [3] and in experiment [4] was inactive.
As for `Cc1ccc(N=Nc2ccc(O)c3ncccc23)cc1C`, the activation in experiment [1] was 154% (active). Moreover, the potentiation was 24.5% (active) in experiment [2] and 190% (active) in experiment [3]. In addition, in experiment [4], the outcome was inactive.
Regarding `CC1CCCCN1S(=O)(=O)c1ccc(S(=O)(=O)N(CC(=O)Nc2ccccc2)Cc2cccs2)cc1` (stereo not given), the result in experiment [1], in experiment [2], in experiment [3] and in experiment [4] was inactive.
As to `COc1ccccc1CNC(=O)c1oc2ccc(S(=O)(=O)N3CCOCC3)cc2c1C`, the result in experiment [1], in experiment [2], in experiment [3] and in experiment [4] was inactive.
As for `CCCCNC(=S)NC(=O)c1ccc([N+](=O)[O-])cc1`, in experiment [1], the activation is 168% (active). Moreover, the potentiation in experiment [2] is 29% (active); in experiment [3], 190% (active). Besides, the result in experiment [4] was inactive.
Take `CC(C)(C)NC(=O)C(=O)NNC(=O)C12CC3CC(CC(C3)C1)C2`: the activation in experiment [1] is 178% (active). In addition, the results for the potentiation in experiment [2] and in experiment [3] were 40% (active) and 192% (active), respectively. Moreover, the result in experiment [4] was inactive.
